Legend:
[1] = molecular target: T1, Protein cereblon/Androgen receptor (Homo sapiens, UniProt P10275+Q96SW2); test: Protac activity at CRBN/AR in human VCaP cells assessed as induction of AR degradation at 0.001 uM measured after 24 hrs by western blot analysis relative to control; assay type: cell-based
[2] = molecular target: T1, Protein cereblon/Androgen receptor; test: Protac activity at CRBN/AR in human VCaP cells assessed as induction of AR degradation at 0.01 uM measured after 24 hrs by western blot analysis relative to control; assay type: cell-based
Procedure, shortened: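 VCaP cells treated 24 h at 1, 10, 100 and 1000 nM; lysed in RIPA with protease/phosphatase inhibitors, run on 4–12% SDS-PAGE, blotted to PVDF. AR bands background-subtracted and normalized to loading control; degradation relative to DMSO, average of three independent experiments.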

[3] = molecular target: T1, Protein cereblon/Androgen receptor; test: Protac activity at CRBN/AR in human VCaP cells assessed as induction of AR degradation at 0.1 uM measured after 24 hrs by western blot analysis relative to control; assay type: cell-based
[4] = molecular target: T1, Protein cereblon/Androgen receptor; test: Protac activity at CRBN/AR in human VCAP cells assessed as induction of AR degradation at 1 uM by western blot analysis relative to control; assay type: cell-based; details: time 24.0 hrs
[5] = Plasma concentration in CB17 SCID mouse at 10 mg/kg, po measured after 1 hr by LC-MS/MS analysis; assay type: ADME, organism-based
Procedure, shortened: (§1)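 Single oral gavage at 10 mg/kg in 100% PEG200 to non-tumor-bearing male mice; three mice per time point, blood collected at 1, 3 and 6 h, plasma obtained by centrifugation and measured by LC–MS/MS; reported as mean ± SD.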

[6] = Plasma concentration in CB17 SCID mouse at 10 mg/kg, po measured after 3 hr by LC-MS/MS analysis; assay type: ADME, organism-based; procedure, shortened: as §1
[7] = Plasma concentration in CB17 SCID mouse at 10 mg/kg, po measured after 6 hr by LC-MS/MS analysis; assay type: ADME, organism-based; procedure, shortened: as §1

T1 sequence (P10275 whole entry, looked up): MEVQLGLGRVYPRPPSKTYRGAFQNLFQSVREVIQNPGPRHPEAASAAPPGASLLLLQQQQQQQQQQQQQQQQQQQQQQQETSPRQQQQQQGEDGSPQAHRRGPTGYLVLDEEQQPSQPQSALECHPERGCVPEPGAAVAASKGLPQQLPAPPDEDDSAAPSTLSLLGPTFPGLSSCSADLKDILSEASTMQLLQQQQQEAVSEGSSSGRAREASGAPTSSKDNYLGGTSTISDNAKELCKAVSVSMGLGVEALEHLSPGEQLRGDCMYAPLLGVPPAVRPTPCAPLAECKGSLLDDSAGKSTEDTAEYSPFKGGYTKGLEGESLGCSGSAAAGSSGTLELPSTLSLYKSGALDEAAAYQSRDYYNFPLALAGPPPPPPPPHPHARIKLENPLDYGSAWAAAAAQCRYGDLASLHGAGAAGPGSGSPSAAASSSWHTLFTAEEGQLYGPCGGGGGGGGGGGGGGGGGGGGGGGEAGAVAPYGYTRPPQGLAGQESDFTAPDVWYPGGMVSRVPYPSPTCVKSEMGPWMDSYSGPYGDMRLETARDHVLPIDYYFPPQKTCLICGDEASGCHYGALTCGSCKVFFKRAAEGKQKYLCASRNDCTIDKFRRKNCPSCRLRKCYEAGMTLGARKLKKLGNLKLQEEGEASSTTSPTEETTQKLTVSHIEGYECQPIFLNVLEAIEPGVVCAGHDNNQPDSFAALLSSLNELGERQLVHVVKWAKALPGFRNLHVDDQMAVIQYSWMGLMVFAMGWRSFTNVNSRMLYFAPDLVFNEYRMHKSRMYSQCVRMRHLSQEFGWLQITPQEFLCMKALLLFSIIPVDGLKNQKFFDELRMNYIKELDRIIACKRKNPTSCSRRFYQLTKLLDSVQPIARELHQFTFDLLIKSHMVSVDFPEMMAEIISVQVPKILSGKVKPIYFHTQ
T1 sequence (Q96SW2 whole entry, looked up): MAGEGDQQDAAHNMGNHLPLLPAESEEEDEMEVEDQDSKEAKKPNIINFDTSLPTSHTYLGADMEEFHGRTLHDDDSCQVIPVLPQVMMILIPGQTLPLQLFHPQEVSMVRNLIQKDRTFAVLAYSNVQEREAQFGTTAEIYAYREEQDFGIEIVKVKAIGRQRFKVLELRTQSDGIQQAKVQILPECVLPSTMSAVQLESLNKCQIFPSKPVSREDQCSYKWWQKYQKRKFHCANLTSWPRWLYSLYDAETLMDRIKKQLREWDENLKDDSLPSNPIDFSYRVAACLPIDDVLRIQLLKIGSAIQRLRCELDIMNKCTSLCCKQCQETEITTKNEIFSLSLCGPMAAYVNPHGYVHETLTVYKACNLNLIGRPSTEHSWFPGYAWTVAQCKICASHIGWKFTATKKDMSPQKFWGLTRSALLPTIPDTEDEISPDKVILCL

Activity [1] | Activity [2] | Activity [3] | Activity [4] | concentration at 1 h [5] | concentration at 3 h [6] | concentration at 6 h [7] | Structure (SMILES)
30% | 82% | 97% | 95% |  |  |  | CC1(C)[C@H](NC(=O)c2ccc(N3CCN(CC4CC5(C4)CN(c4ccc6c(c4)C(=O)N(C4CCC(=O)NC4=O)C6=O)C5)CC3)cc2)C(C)(C)[C@H]1Oc1ccc(C#N)c(Cl)c1 (stereo partly drawn)
6% | 12% | 33% | 41% |  |  |  | CC1(C)[C@H](NC(=O)c2ccc(N3CCN(CC4CCN(c5ccc6c(c5)C(=O)N(C5CCC(=O)NC5=O)C6=O)CC4)CC3)cc2)C(C)(C)[C@H]1Oc1cnc(C#N)c(C(F)(F)F)c1 (stereo partly drawn)
< 5% | 30% | 25% | 39% |  |  |  | N#Cc1ccc(O[C@H]2C[C@H](NC(=O)c3ccc(N4CCN(CC5CCN(c6ccc7c(c6)C(=O)N(C6CCC(=O)NC6=O)C7=O)CC5)CC4)cc3)C2)cc1Cl (stereo partly drawn)
< 5% | < 5% | < 5% | 9% |  |  |  | CC1(C)[C@H](NC(=O)c2ccc(N3CCN(CCCNc4cccc5c4C(=O)N(C4CCC(=O)NC4=O)C5=O)CC3)cc2)C(C)(C)[C@H]1Oc1ccc(C#N)c(Cl)c1 (stereo partly drawn)
14% | 38% | 67% | 80% |  |  |  | CC1(C)[C@H](NC(=O)c2ccc(N3CCN(C4CCC5(CC4)CCN(c4ccc6c(c4)C(=O)N(C4CCC(=O)NC4=O)C6=O)CC5)CC3)cc2)C(C)(C)[C@H]1Oc1ccc(C#N)c(Cl)c1 (stereo partly drawn)
65% | 92% | 96% | 79% |  |  |  | CC1(C)[C@H](NC(=O)c2ccc(C(=O)N3CCN(CC4CN(c5ccc6c(c5)C(=O)N(C5CCC(=O)NC5=O)C6=O)C4)CC3)cc2)C(C)(C)[C@H]1Oc1ccc(C#N)c(Cl)c1 (stereo partly drawn)
15% | 48% | 73% | 82% |  |  |  | CC1(C)[C@H](NC(=O)c2ccc(N3CCN(C4CCC5(CC4)CN(c4ccc6c(c4)C(=O)N(C4CCC(=O)NC4=O)C6=O)C5)CC3)cc2)C(C)(C)[C@H]1Oc1ccc(C#N)c(Cl)c1 (stereo partly drawn)
42% | 63% | 84% | 82% |  |  |  | CC1(C)[C@H](NC(=O)c2ccc(N3CCN(CCCCNc4ccc5c(c4)C(=O)N(C4CCC(=O)NC4=O)C5=O)CC3)cc2)C(C)(C)[C@H]1Oc1ccc(C#N)c(Cl)c1 (stereo partly drawn)
49% | 84% | 89% | 97% | 111 ng/mL | 55.9 ng/mL | 2.9 ng/mL | CC1(C)[C@H](NC(=O)c2ccc(NCCCCCNc3ccc4c(c3)C(=O)N(C3CCC(=O)NC3=O)C4=O)cc2)C(C)(C)[C@H]1Oc1ccc(C#N)c(Cl)c1 (stereo partly drawn)
22% | 45% | 87% | 90% |  |  |  | CC1(C)[C@H](NC(=O)c2ccc(N3CCN(CC4CCN(c5ccc6c(c5)C(=O)N(C5CCC(=O)NC5=O)C6=O)CC4)CC3)cc2)C(C)(C)[C@H]1Oc1ccc(C#N)c(C(F)(F)F)c1 (stereo partly drawn)
42% | 76% | 55% | 21% |  |  |  | CC1(C)[C@H](NC(=O)c2ccc(NCCCCNc3ccc4c(c3)C(=O)N(C3CCC(=O)NC3=O)C4=O)cc2)C(C)(C)[C@H]1Oc1ccc(C#N)c(Cl)c1 (stereo partly drawn)
28% | 58% | 79% | 62% |  |  |  | CC1(C)[C@H](NC(=O)c2ccc(NCCCCCCCNc3ccc4c(c3)C(=O)N(C3CCC(=O)NC3=O)C4=O)cc2)C(C)(C)[C@H]1Oc1ccc(C#N)c(Cl)c1 (stereo partly drawn)
< 5% | 23% | 41% | 32% |  |  |  | CC1(C)[C@H](NC(=O)c2ccc(N3CCN(CCNc4cccc5c4C(=O)N(C4CCC(=O)NC4=O)C5=O)CC3)cc2)C(C)(C)[C@H]1Oc1ccc(C#N)c(Cl)c1 (stereo partly drawn)
7% | 40% | 47% | 32% |  |  |  | CC1(C)[C@H](NC(=O)c2ccc(N3CCN(CCCCNc4cccc5c4C(=O)N(C4CCC(=O)NC4=O)C5=O)CC3)cc2)C(C)(C)[C@H]1Oc1ccc(C#N)c(Cl)c1 (stereo partly drawn)
48% | 76% | 82% | 73% |  |  |  | CC1(C)[C@H](NC(=O)c2ccc(NCCCCCCCCNc3ccc4c(c3)C(=O)N(C3CCC(=O)NC3=O)C4=O)cc2)C(C)(C)[C@H]1Oc1ccc(C#N)c(Cl)c1 (stereo partly drawn)
22% | 37% | 54% | 53% | 267 ng/mL | 254 ng/mL | 96.9 ng/mL | CC1(C)[C@H](NC(=O)c2ccc(N3CCN(CCCNc4ccc5c(c4)C(=O)N(C4CCC(=O)NC4=O)C5=O)CC3)cc2)C(C)(C)[C@H]1Oc1ccc(C#N)c(Cl)c1 (stereo partly drawn)

Activity [1] | Activity [2] | Activity [3] | Activity [4] | concentration at 1 h [5] | concentration at 3 h [6] | concentration at 6 h [7] | Structure (SMILES)
12% | 59% | 85% | 60% |  |  |  | CC1(C)[C@H](NC(=O)c2ccc(N3CCN(CCCCCNc4ccc5c(c4)C(=O)N(C4CCC(=O)NC4=O)C5=O)CC3)cc2)C(C)(C)[C@H]1Oc1ccc(C#N)c(Cl)c1 (stereo partly drawn)
13% | 30% | 38% | 57% |  |  |  | CC1(C)[C@H](NC(=O)c2ccc(N3CCC4(CCC(Nc5ccc6c(c5)C(=O)N(C5CCC(=O)NC5=O)C6=O)CC4)CC3)cc2)C(C)(C)[C@H]1Oc1ccc(C#N)c(Cl)c1 (stereo partly drawn)
37% | 78% | 93% | 88% |  |  |  | CC1(C)[C@H](NC(=O)c2ccc(N3CCN(C4CC5(C4)CN(c4ccc6c(c4)C(=O)N(C4CCC(=O)NC4=O)C6=O)C5)CC3)cc2)C(C)(C)[C@H]1Oc1ccc(C#N)c(Cl)c1 (stereo partly drawn)
71% | 83% | 95% | 83% |  |  |  | CC1(C)[C@H](NC(=O)c2ccc(C(=O)N3CCN(C4CN(c5ccc6c(c5)C(=O)N(C5CCC(=O)NC5=O)C6=O)C4)CC3)cc2)C(C)(C)[C@H]1Oc1ccc(C#N)c(Cl)c1 (stereo partly drawn)
< 5% | 19% | 75% | 90% |  |  |  | CC1(C)[C@@H](NC(=O)c2ccc(N3CCN(CC4CCN(c5ccc6c(c5)C(=O)N(C5CCC(=O)NC5=O)C6=O)CC4)CC3)cc2)C[C@@H]1Oc1ccc(C#N)c(Cl)c1 (stereo partly drawn)
16% | 56% | 71% | 51% |  |  |  | CC1(C)[C@H](NC(=O)c2ccc(N3CCN(CC4CC5(CCN(c6ccc7c(c6)C(=O)N(C6CCC(=O)NC6=O)C7=O)C5)C4)CC3)cc2)C(C)(C)[C@H]1Oc1ccc(C#N)c(Cl)c1 (stereo partly drawn)
38% | 80% | 87% | 84% |  |  |  | CC1(C)[C@H](NC(=O)c2ccc(N3CCN(C4CC5(CCN(c6ccc7c(c6)C(=O)N(C6CCC(=O)NC6=O)C7=O)C5)C4)CC3)cc2)C(C)(C)[C@H]1Oc1ccc(C#N)c(Cl)c1 (stereo partly drawn)
58% | 83% | 79% | 76% | 1240 ng/mL | 919 ng/mL | 604 ng/mL | CC1(C)[C@H](NC(=O)c2ccc(N3CCN(CCNc4ccc5c(c4)C(=O)N(C4CCC(=O)NC4=O)C5=O)CC3)cc2)C(C)(C)[C@H]1Oc1ccc(C#N)c(Cl)c1 (stereo partly drawn)
0% | 16% | 82% | 88% |  |  |  | CC1(C)[C@H](NC(=O)c2ccc(N3CCC4(CC3)CC(Nc3ccc5c(c3)C(=O)N(C3CCC(=O)NC3=O)C5=O)C4)cc2)C(C)(C)[C@H]1Oc1ccc(C#N)c(Cl)c1 (stereo partly drawn)
76% |  |  | […] |  |  |  | CC1(C)[C@H](NC(=O)c2ccc(C(=O)N3CCN(CC4CCN(c5ccc6c(c5)C(=O)N(C5CCC(=O)NC5=O)C6=O)CC4)CC3)cc2)C(C)(C)[C@H]1Oc1ccc(C#N)c(Cl)c1 (stereo partly drawn)
< 5% | 15% | 75% | 80% |  |  |  | CC1(C)[C@H](NC(=O)c2ccc(N3CCN(CC4CCN(c5ccc6c(c5)C(=O)N(C5CCC(=O)NC5=O)C6=O)CC4)CC3)cc2)C(C)(C)[C@H]1Oc1ccc(C#N)c(F)c1 (stereo partly drawn)
< 5% | 9% | 36% | 38% |  |  |  | CC1(C)[C@H](NC(=O)c2ccc(NCCCCCNc3cccc4c3C(=O)N(C3CCC(=O)NC3=O)C4=O)cc2)C(C)(C)[C@H]1Oc1ccc(C#N)c(Cl)c1 (stereo partly drawn)
69% | 85% | 77% | 79% | 16.9 ng/mL | 8 ng/mL | 1.6 ng/mL | CC1(C)[C@H](NC(=O)c2ccc(NCCCCCCNc3ccc4c(c3)C(=O)N(C3CCC(=O)NC3=O)C4=O)cc2)C(C)(C)[C@H]1Oc1ccc(C#N)c(Cl)c1 (stereo partly drawn)
0% | 25% | 63% | 70% |  |  |  | CC1(C)[C@H](NC(=O)c2ccc(NCCCNc3ccc4c(c3)C(=O)N(C3CCC(=O)NC3=O)C4=O)cc2)C(C)(C)[C@H]1Oc1ccc(C#N)c(Cl)c1 (stereo partly drawn)
10% | 22% | 43% | 48% |  |  |  | CC1(C)[C@H](NC(=O)c2ccc(NCCCCCCNc3cccc4c3C(=O)N(C3CCC(=O)NC3=O)C4=O)cc2)C(C)(C)[C@H]1Oc1ccc(C#N)c(Cl)c1 (stereo partly drawn)

Structure (SMILES) | Activity [1] | Activity [2] | Activity [3] | Activity [4] | concentration at 1 h [5] | concentration at 3 h [6] | concentration at 6 h [7]
CC1(C)[C@H](NC(=O)c2ccc(N3CCN(C4CN(c5ccc6c(c5)C(=O)N(C5CCC(=O)NC5=O)C6=O)C4)CC3)cc2)C(C)(C)[C@H]1Oc1ccc(C#N)c(Cl)c1 (stereo partly drawn) | 54% | 77% | 91% | 73% |  |  | 

From ChEMBL document CHEMBL4842367, “Strategies toward Discovery of Potent and Orally Bioavailable Proteolysis Targeting Chimera Degraders of Androgen Receptor for the Treatment of Prostate Cancer” (J Med Chem, 2021)
